Sampled rows, rich in hits. Any-hit rate of the full collection: about 2.2%.
SMARCA2 act – increases SMARCA2 function in MMTV reporter cells; AID 652017; activation, % at 9.1 µM; MG213 cells, MMTV-luciferase reporter, dexamethasone, overnight; actives 1% (n = 370,000); in the data active = activation above about 7.8%;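 also: 0% = vehicle wells and 100% = reference activator wells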
NR2E3 ag-1 – human photoreceptor-specific nuclear receptor agonism | actives 0.35% (n = 360,000) | CHO-S Gal4-NCOR/VP16-NR2E3 two-hybrid, luciferase | inhibition of corepressor binding, % at 3.98 µM | Q9Y5X4;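 active = inhibition above the mean of all tested compounds plus 3 SD, cut at about 70% in these data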;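 also: 0% = DMSO with NR2E3 transfected cells and 100% = cells lacking NR2E3 construct; higher means lower luciferase signal from less NR2E3 corepressor binding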
GalR3 antagonist – blocks the human galanin receptor 3. O60755. HEK293 GalR3-CNG cAMP membrane potential fluorescence; galR3 body fused to GalR1 C-terminus. inhibition, % at 3 µM. actives 0.44% (n = 360,000);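 active = inhibition above the screen-wide average plus 3 SD, cut at about 13% in these data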;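 also: forskolin and galanin both at EC90 stimulate the cells; cAMP rise reported by CNG channel membrane potential dye signal; 0% = forskolin plus galanin with DMSO and 100% = forskolin alone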
Target sequence (O60755 1-299 limits assumed): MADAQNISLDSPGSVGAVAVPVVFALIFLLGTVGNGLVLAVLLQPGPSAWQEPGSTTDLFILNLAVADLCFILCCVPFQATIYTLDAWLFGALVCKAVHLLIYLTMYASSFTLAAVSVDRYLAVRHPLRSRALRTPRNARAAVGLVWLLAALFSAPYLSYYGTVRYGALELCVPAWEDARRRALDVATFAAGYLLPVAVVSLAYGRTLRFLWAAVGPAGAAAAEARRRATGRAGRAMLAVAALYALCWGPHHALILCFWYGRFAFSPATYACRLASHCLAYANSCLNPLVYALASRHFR
COUP-TFII inh – inhibitors of human COUP-TFII (NR2F2) | HEK293T NGFI-A luciferase reporter, luminescence | inhibition, % at 8.6 µM | P24468 | AID 686940 | actives 0.7% (n = 370,000);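 active = inhibition above a per-plate cutoff, mean inhibition of test wells between control levels plus 3 SD, cut at about 38% in these data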;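 also: cells cotransfected with COUP-TFII expression vector driving the NGFI-A reporter; 0% = median of COUP-TF2 test wells and 100% = reporter-only cells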
Target sequence (P24468 whole entry, looked up): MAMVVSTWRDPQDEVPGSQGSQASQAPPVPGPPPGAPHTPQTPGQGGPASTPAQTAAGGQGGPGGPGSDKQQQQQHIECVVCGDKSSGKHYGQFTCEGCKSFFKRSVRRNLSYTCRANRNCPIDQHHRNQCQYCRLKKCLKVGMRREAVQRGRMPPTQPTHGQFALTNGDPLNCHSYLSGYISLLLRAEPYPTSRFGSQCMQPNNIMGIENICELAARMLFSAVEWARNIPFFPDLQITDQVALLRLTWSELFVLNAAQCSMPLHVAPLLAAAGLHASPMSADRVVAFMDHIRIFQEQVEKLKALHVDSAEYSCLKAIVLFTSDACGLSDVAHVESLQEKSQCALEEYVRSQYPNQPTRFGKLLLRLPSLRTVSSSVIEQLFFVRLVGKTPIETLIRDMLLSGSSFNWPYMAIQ
NR2E3 ag-2 – agonists of human nuclear receptor NR2E3; actives 0.12% (n = 320,000); Q9Y5X4; inhibition of corepressor binding, % at 4.78 µM; GST-NR2E3/biotin-RetCOR TR-FRET, 1536-well; AID 2300;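 active = percent inhibition above the cutoff of mean plus 3 SD of all tested compounds, set per screening campaign, cut at about 20% in these data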;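 also: 0% = DMSO wells and 100% = biotin wells as full block of FRET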
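system = GST-tagged NR2E3 plus biotinylated RetCOR corepressor | input = 1.35 nM GST-NR2E3 | also added = 7 nM biotin-RetCOR | schedule = 5 h incubation at 4 °C | measured by = TR-FRET with europium anti-GST and streptavidin-D2, 340 nm excitation | read-out = percent loss of FRET ratio relative to control wells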
SMARCA2 act conf – confirmation of SMARCA2 (BRM) function activators; MG213 cells, MMTV-luciferase with dexamethasone, luminescence, overnight; MG213 cells expressing E1A, Rb sequestered; DMSO wells 0%, reference activator 100%; actives 30% (n = 3,500); activation, % at 9.1 µM; shares compounds with SMARCA2 act;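 active = activation above its plate's cutoff, the mean activation of tested wells plus 3 SD, cut at about 7.9% in these data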
VP16 Luc act – activates GAL4-VP16 luciferase, flagging SMARCA2 activator hits; shares compounds with SMARCA2 act; HEK293 GAL4-VP16 pG5luc reporter, luciferase luminescence; scaled: DMSO wells 0%, SAHA wells 100%; activation, % at 9.1 µM; actives 41% (n = 3,500); AID 686939;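 active = activation above the solvent-only control well mean plus 3 SD, averaged across control plates, cut at about 5.2% in these data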
Numbers without * were called inactive; x = not tested or not shown.

SMILES	SMARCA2 act	NR2E3 ag-1	GalR3 antagonist	COUP-TFII inh	NR2E3 ag-2	SMARCA2 act conf	VP16 Luc act
CC(/C=C1\SC(=S)N(NC(=O)c2ccc(O)cc2)C1=O)=C\c1ccccc1	9.0*	-2.5	-3.4	-19.3	0.3	0.8	1.0
C=C1c2ccccc2NC(=O)N1c1ccc(OC)cc1	9.1*	-14.2	-2.5	6.8	1.5	13.3*	3.5
Cc1ccc2cc(CCNC(=O)c3cccs3)c(=O)[nH]c2c1	8.1*	-82.6	-0.6	-43.1	0.8	6.0	8.3*
COCCN1CCN(c2c(C)c(C)nc3cc(-c4cccc(OC)c4)nn23)CC1	11.0*	-5.3	-4.0	-41.8	2.3	9.7*	4.6
Cc1cc(C(=O)COC(=O)c2ccc(N)c([N+](=O)[O-])c2)c(C)n1Cc1ccc2c(c1)OCO2	-2.5	-40.5	-3.7	5.4	-3.3	x	x
C/C(N)=C(/C#N)C(=O)CSc1ccccc1F	9.0*	-71.2	-6.2	-43.1	1.5	10.0*	8.8*
COc1cc(OC)cc(N2CCN(S(=O)(=O)c3ccc(-n4cnnn4)cc3)CC2)c1	9.6*	-1.6	-6.1	3.0	2.6	0.6	1.6
O=C(Nc1ccccc1C(=O)NCc1ccccc1)C1=CSCCO1	11.7*	-8.8	-8.8	10.6	-1.1	-1.8	0.7
C=CCSc1nc2ccccc2n1C(=O)/C=C/c1ccc(OC)c(OC)c1	0.2	-12.6	-7.2	-13.8	8.5	x	x
O=C(COC(=O)Cn1nnc2ccccc21)NC1CCCC1	9.9*	-4.5	-10.0	0.1	-2.3	0.6	0.9
COc1ccc(NC(=O)c2sccc2C)cn1	14.1*	-56.2	0.9	-11.0	-2.0	3.0	1.8
Cc1ccc(Cl)cc1N1CCN(S(=O)(=O)c2c(C)nc3scc(C)n3c2=O)CC1	-1.5	-18.3	-5.7	6.4	1.3	x	x
COCCCNC(=O)C[C@H]1C[C@H](C(=O)N2CCOCC2)[C@@]2(CCC3CCCC3)c3[nH]c4ccc(Cl)cc4c3CCN2C1=O	10.3*	-36.9	-5.3	-3.3	x	1.8	0.6
CN(C)/C=C/C(=O)c1ccc2noc(-c3ccc(F)cc3)c2c1	11.2*	-28.8	-8.9	5.2	0.4	-1.0	-0.1
COc1ccc2c(c1OC)C(=O)N(c1cccc(C(F)(F)F)c1)C2	8.5*	-124.3	-2.3	-27.2	3.9	4.9	8.9*
c1ccc(C2Nc3ccccc3-c3nc4ccccc4n32)nc1 (stereo not drawn)	10.1*	-35.9	-6.7	-41.6	-2.0	1.3	1.0
OCc1nc2ccccc2n1Cc1ccc(Cl)cc1	-3.1	20.8	-4.6	9.5	6.9	x	x
CC(C)CNC(=O)C1CSCCS(=O)(=O)N1Cc1ccc(F)cc1 (stereo not drawn)	6.3	x	x	8.7	x	x	x
O=C(CSc1nc2ccccc2n1Cc1ccccc1)NN=Cc1c[nH]c2ccccc12	-6.1	x	x	15.5	x	x	x
Cc1ccc(C(=O)Nc2ccc(NC(=O)c3cccs3)cc2)cc1[N+](=O)[O-]	9.0*	-58.0	-1.1	-7.2	5.7	3.5	0.7
O=C(Nc1cccc(-c2ccc(N3CCOCC3)nn2)c1)c1ccc(Cl)cc1	2.1	-45.4	-3.1	-49.8	-1.4	x	x
CC(C)(C)N1Cc2nnn(CC3CCCCC3)c2-c2ccccc2S1(=O)=O	1.7	x	x	-3.8	x	x	x
O=c1[nH]c(/C=C/c2ccccc2Cl)nc2ccccc12	8.6*	-79.7	-10.8	-11.9	3.2	12.8*	9.1*
Cn1cc(-c2nc3ccccc3[nH]2)c2ccccc21	9.0*	-50.4	-4.5	-48.3	-1.6	15.2*	4.2
COc1ccc([C@H]2OC(=O)C[C@@H]2C(=O)N2CCN(c3ccccc3F)CC2)cc1OC	-2.0	x	x	-17.7	x	x	x
SMILES	SMARCA2 act	NR2E3 ag-1	GalR3 antagonist	COUP-TFII inh	NR2E3 ag-2	SMARCA2 act conf	VP16 Luc act
O=C(CSc1cccc[n+]1[O-])Nc1cc([N+](=O)[O-])ccc1Cl	0.9	-8.7	-1.2	13.8	1.2	x	x
Nc1cc(N)nc(SCCc2ccccc2)n1	9.5*	-52.2	-6.2	-36.9	-0.9	2.5	1.2
CCOC(=O)NC(=O)/C(C#N)=C\Nc1sccc1C(=O)OC	5.5	-7.7	-1.5	8.4	-4.0	x	x
CC(C)C[C@H]1COc2cc(Br)ccc2S(=O)(=O)N1Cc1cn(CCC2OCCCO2)nn1	-0.1	x	x	-19.1	x	x	x
CCN(CC)CCCNC(=O)C(C)n1nc(C)c2sc3ccccc3c2c1=O (stereo not drawn)	-2.7	-14.7	-0.9	0.3	4.3	x	x
C/C(=N/NC(=O)CSc1nnc(-c2ccccc2)n1-c1ccc(Cl)cc1)c1cccc(O)c1	-0.9	x	x	-0.7	x	x	x
C=CCNC(=O)c1cc(-c2ccc3c(c2)OCO3)on1	9.1*	-113.6	-8.9	-33.4	0.8	8.2*	10.4*
COCCN1C(=O)C2=C(C1=O)C1N(C)c3ccccc3[C@@]13C[C@@H](CO)N(S(=O)(=O)c1ccc(OC)cc1)C3=N2 (stereo partly drawn)	0.9	x	x	-15.2	x	x	x
CCCN(/C=N/c1sc2c(c1C#N)CCCCC2)CCC	15.4*	-10.4	-2.0	0.6	2.0	0.4	2.4
COc1cc(C)ccc1C(=O)N1CCC(Oc2cccnc2)CC1	-3.1	x	x	29.6	x	x	x
O=C(Nc1c(C(=O)Nc2ccccc2)cnn1-c1ccccc1)c1ccco1	9.8*	2.0	-8.9	-4.4	3.7	1.0	-0.3
COc1ccc(-c2cc(C)no2)cc1S(=O)(=O)NCC(C)c1ccccc1 (stereo not drawn)	-2.2	16.3	-3.9	0.5	5.5	x	x
COc1ccc(-n2c(SCC(=O)N3CCCC3)nnc2-c2ccncc2)cc1	2.4	x	x	12.7	x	x	x
CCCC(=O)Nc1ccc(-c2csc(NNC(C)=O)n2)cc1	12.4*	-6.4	-4.5	5.6	1.2	-1.8	2.1
Cc1noc(C)c1C(=O)NCCc1ccccc1	9.7*	-14.8	-4.7	3.0	1.8	-1.6	-0.5
CC(=O)Nc1cc2c(cc1Cl)-c1ccccc1C2	3.9	-97.8	0.2	-17.0	x	x	x
CC1CCN(S(=O)(=O)c2ccc3nc(-c4ccccn4)cc(C(=O)NCCN(C)Cc4ccccc4)c3c2)CC1	8.3*	12.7	-5.2	8.6	x	27.4*	-0.3
O=C(NCCc1c[nH]c2ccccc12)OCc1cn(Cc2cccc(F)c2F)nn1	-3.0	x	x	-3.6	x	x	x
N#Cc1cnc2sc3ccccc3n2c1=N	9.5*	-145.3	-3.8	-38.8	-2.0	9.2*	7.0*
Cc1nn(-c2ccccc2)c2sc(C(=O)N3CCN(S(=O)(=O)c4ccc(Br)s4)CC3)cc12	-1.5	x	x	-13.4	x	x	x
COC(=O)[C@]12C[C@H](CC(=O)N3CCCCC3)C(=O)N(CCc3ccc(OC)c(OC)c3)C1=C[C@H](C1CCCC1)O[C@@H]2C	4.2	x	x	-24.9	x	x	x
CC1Cc2ccccc2N1C(=O)/C=C/c1cccc(F)c1 (stereo not drawn)	8.2*	-84.9	0.6	-28.0	1.5	5.3	9.9*
CCN1CCS/C1=C/C=C/C1=[N+](CC)CCS1	x	18.9	x	x	-8.6	x	x
O=C(CSc1nnc(NC(=O)c2ccccc2)s1)NCC1CCCO1 (stereo not drawn)	9.4*	-43.8	-3.1	-28.0	2.5	1.5	6.5*

Assay outcomes deposited in PubChem by The Scripps Research Institute Molecular Screening Center.
